Experimental data gathered from unrelated publications.
Compare with care: the assays were run in different laboratories.
Target: Mitogen-activated protein kinase kinase kinase 20 (MAP3K20, Homo sapiens, UniProt Q9NYL2)

| SMILES | test | conditions | quantity | result |
| --- | --- | --- | --- | --- |
| O=C(NC[C@@H]1[C@H]2CN(C(=O)OCc3cc(C(F)(F)F)cc(C(F)(F)F)c3)C[C@@H]12)c1ccc2[nH]nnc2c1 | cell-free assay, competition with immobilised ligand | 1 µM | remaining binding | 86% |
| Nc1ncnc2c1ncn2[C@@H]1O[C@H](COP(=O)(O)OP(=O)(O)OP(=O)(O)O)[C@@H](O)[C@H]1O | enzyme activity, substrate, mass spectrometry | – | Km | 140 µM |
| Cn1c2c(c3ccc(Cl)c(Cl)c31)C(C#N)C1(CCNCC1)NC2=O (racemic) | thermal stability, DSF | 10 µM | ΔTm | 0 °C |
| c1nc2c(Nc3ccc4c(c3)OCCO4)nc(Nc3ccc4c(c3)OCCO4)nc2[nH]1 | enzyme activity, inhibitor | 10 µM | activity vs control | 76% |
| CNC(=O)c1cc(Oc2ccc(NC(=O)Nc3ccc(Cl)c(C(F)(F)F)c3)cc2)ccn1 | cell-free assay | 0.5 µM | remaining signal | 16.7% |
| c1ccc(CNc2nc(N3CCOc4ccccc43)nc3c2CCCC3)cc1 | target engagement in cells, inhibitor, chemoproteomics | 20 mM | inhibition | -6.3% |
| CNC(=O)c1cc2c(Oc3ccc(NC(=O)C4(C(=O)Nc5ccc(F)cc5)CC4)cc3)ccnc2cc1OC | enzyme activity, inhibitor, radiometric | 1 µM | inhibition | 82% |
| N#CCCc1ccc2c(c1)-c1[nH]c3ccc([N+](=O)[O-])cc3c1CC(=O)N2 | cell-free assay | 0.5 µM | remaining signal | 88.6% |
| CCCCNc1ncc2c(-c3ccc(F)cc3)nn(C[C@H]3CC[C@H](N)CC3)c2n1 | target engagement in cells, inhibitor, chemoproteomics | 20 mM | inhibition | 35.9% |
| Cc1nccc(COC(=O)N2C[C@@H]3[C@@H](CNC(=O)c4ccc5[nH]nnc5c4)[C@@H]3C2)n1 | cell-free assay, competition with immobilised ligand | 1 µM | remaining binding | 90% |
| CCN1CCC2(CC1)NC(=O)c1c(c3ccc(Cl)c(Cl)c3n1C)C2C#N (racemic) | thermal stability, DSF | 10 µM | ΔTm | -0.3 °C |
| CSc1cccnc1N1CCN(Cc2nc3ccccc3[nH]2)CC1 | cell-free assay, competition with immobilised ligand | 1 µM | remaining binding | 100% |
| Cc1ccc(C(=O)Nc2ccc(CN3CCN(C)CC3)c(C(F)(F)F)c2)cc1C#Cc1cnc2cccnn12 | enzyme activity, inhibitor | 23.5 nM | remaining activity | 2.9% |
| CCCOc1ccc([C@H]2[C@H](C(=O)O)[C@@H](c3ccc4c(c3)OCO4)CN2CC(=O)Nc2c(CC)cccc2CC)cc1 | cell-free assay, competition with immobilised ligand | 1 µM | remaining binding | 90% |
| Cn1c2c(Cl)c(Cl)ccc2c2cn[nH]c(=O)c21 | thermal stability, DSF | 10 µM | ΔTm | 0.4 °C |
| O=C1NC(=O)c2cc(Nc3ccc(F)cc3)c(Nc3ccc(F)cc3)cc21 | cell-free assay | 0.5 µM | remaining signal | 94.5% |
| O=C(N1CCS(=O)(=O)CC1)N1C[C@H](c2ccc(OC(F)(F)F)cc2)C[C@H](c2nc(C3CC3)no2)C1 | cell-free assay, competition with immobilised ligand | 1 µM | remaining binding | 100% |
| Cc1sc(C(=O)NC2COC2)cc1-n1cc(NC(=O)Nc2c(F)cccc2Cl)cn1 | enzyme activity, inhibitor | 10 µM | remaining activity | 89.9% |
| CCCCN(CCCC)C(=O)CN1C[C@H](c2cc(OC)c3c(c2)OCO3)[C@@H](C(=O)O)[C@@H]1CC(C)(C)CCC | cell-free assay, competition with immobilised ligand | 1 µM | remaining binding | 85.2% |
| Cn1c2c(c3ccc(Cl)c(Cl)c31)C(C#N)C1(CCCC1)NC2=O (centres unmarked) | thermal stability, DSF | 10 µM | ΔTm | -0.1 °C |
| CO[C@H]1CC[C@H](CNc2ccc(S(=O)(=O)NC(=O)c3ccc(N4CCN(CC5=C(c6ccc(Cl)cc6)CC(C)(C)CC5)CC4)cc3Oc3cnc4[nH]ccc4c3)cc2[N+](=O)[O-])CC1 | cell-free assay, competition with immobilised ligand | 1 µM | remaining binding | 100% |
| CC(C)(C)c1nc(-c2cccc(NS(=O)(=O)c3c(F)cccc3F)c2F)c(-c2ccnc(N)n2)s1 | enzyme activity, inhibitor, radiometric | 1 µM | remaining activity | 101% |
| Cn1c2c(Cl)c(Cl)ccc2c2cc[nH]c(=O)c21 | thermal stability, DSF | 10 µM | ΔTm | -0.2 °C |
| Nc1c(C(=O)NCc2ccc(C(=O)NCCCC3CCCCC3)cc2)cnn1-c1ccccc1 | binding, competition with immobilised ligand | 1 µM | remaining binding | 42% |
| Cn1c2c(c3ccccc31)C(C#N)C(C)(C)NC2=O (centres unmarked) | thermal stability, DSF | 10 µM | ΔTm | -0.3 °C |
| Nc1ncnc2occ(-c3ccc(NC(=O)Nc4cc(C(F)(F)F)ccc4F)cc3)c12 | cell-free assay, inhibitor | 20 µM | remaining signal | 0.15% |
